Source: PubChem BioAssay (Sanford-Burnham Center for Chemical Genomics)
The list is not random: actives were taken first. Their share in the collection is about 1.1%.
Diaph inh CS – diaphorase inhibitors and chemical oxidizers, primary screen, counter-screen for diaphorase-coupled primary assays, biochemical, uHTS, resorufin fluorescence; diaphorase resazurin-to-resorufin fluorescence, NADH, 16 min; bacterial (C. kluyveri) enzyme, not human; inhibition, % at 20 µM; hit rate 0.69% among 190,000; AID 1217, 2008;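 active means primary screen inhibition at 20 µM above a set limit, cut at about 50% in these data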;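 further: plate controls were DMSO with full reaction for no effect and wells lacking NADH for full effect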
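System: Bacterial diaphorase enzyme (C. kluyveri) | Incubation: 16-min room-temperature incubation before reading | Benchmarks: No-NADH positive control and DMSO neutral control | Measured by: Resorufin fluorescence 544/590 nm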
G6PDH counter – L. mesenteroides G6PDH inhibitors, counter-screen for G6PDH-coupled screening assays, biochemical, Leuconostoc mesenteroides enzyme; glucose-6-phosphate dehydrogenase [Leuconostoc mesenteroides]; Purified L. mesenteroides G6PDH, diaphorase/resazurin coupled fluorescence, 45 min; inhibition, % at 5 µM; hit rate 0.12% among 200,000; AID 1020, 2008; in the data active means inhibition above about 50%
Diaphorase act – compounds boosting diaphorase resazurin reduction – biochemical, uHTS, resorufin fluorescence, counter-screen for diaphorase-coupled primary assays, primary screen; Diaphorase/resazurin coupled assay, 16 min; stronger effect = higher value; 1 = vehicle wells, 0 = NADH-free wells; activation factor at 20 µM; hit rate 0.005% among 190,000; AID 1229, 2008;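 active means diaphorase activity raised at least twofold by the compound at 20 µM; inactive means activation factor below 2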
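Test system: Clostridium kluyveri diaphorase, purified enzyme; input: enzyme 0.07 U/mL final; buffer or medium: 50 mM HEPES pH 7.4 with 4.542 mM MgCl2, 0.005% Tween 20; also added: 0.114 mM NADH and 0.1 mM resazurin, final amounts; schedule: 16 min enzyme reaction, ambient temperature; technique: fluorescence of resorufin, 544 nm excitation, 590 nm emission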
PMI act hi M6P – human PMI activators, high substrate, primary screen, biochemical, fluorescence intensity, near-saturating mannose 6-phosphate. AID 1216, 2008. coupled PMI enzyme assay, resazurin fluorescence, 20 min; stronger effect = higher value; 1 = untreated enzyme, 0 = substrate-free blank. Mannose-6-phosphate isomerase (Homo sapiens), P34949. activation factor at 20 µM. hit rate 0.34% among 190,000;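 active means activation factor of 2 or more at 20 µM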
Target sequence (P34949 whole entry, looked up): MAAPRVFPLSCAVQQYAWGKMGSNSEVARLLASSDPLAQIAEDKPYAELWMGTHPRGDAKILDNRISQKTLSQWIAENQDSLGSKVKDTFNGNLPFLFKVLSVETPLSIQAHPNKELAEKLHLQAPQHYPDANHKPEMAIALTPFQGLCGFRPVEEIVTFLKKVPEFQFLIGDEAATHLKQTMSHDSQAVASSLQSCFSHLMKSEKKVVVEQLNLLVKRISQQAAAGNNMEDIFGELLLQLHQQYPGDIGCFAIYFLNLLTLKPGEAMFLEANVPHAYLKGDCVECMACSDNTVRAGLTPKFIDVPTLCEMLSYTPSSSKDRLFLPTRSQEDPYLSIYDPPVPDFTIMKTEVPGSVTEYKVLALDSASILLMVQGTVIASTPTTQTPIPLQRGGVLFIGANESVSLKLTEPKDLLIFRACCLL
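Test system: human phosphomannose isomerase with PGI, G6PDH, diaphorase coupling enzymes; amount: 15 ng/mL PMI; incubation: enzyme reaction with compound 20 min at room temperature; technique: resorufin fluorescence (Ex 544/Em 590 nm) from resazurin via diaphorase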
PMI act – activators of human PMI, primary screen, biochemical, fluorescence intensity, near-Km mannose 6-phosphate; Mannose-6-phosphate isomerase (Homo sapiens), P34949; purified human PMI, coupled resazurin fluorescence, 20 min; stronger effect = higher value; 1 = vehicle control, 0 substrate-free wells; activation factor at 20 µM; hit rate 0.005% among 190,000; AID 1214, 2008;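 active means activation factor of 2 or more at 20 µM, relative to plate controls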
* marks the source's active call; other numbers are inactive results; x = no result shown.

SMILES	Diaph inh CS	G6PDH counter	Diaphorase act	PMI act hi M6P	PMI act
Cc1c(C=C2C(=O)NC(=O)NC2=O)c(=O)n(-c2ccccc2)n1C	8	-2	0.9	1	1
CN(C)c1cccc2c(C#N)ccc(N(C)C)c12	72*	11	0.3	0.2	0.2
CC(=NCCCO)c1c(O)n(Cc2ccccc2)c(=O)[nH]c1=O	0	5	1	1.1	1
CCCCCCCCCOc1ccc2[nH]cc(CCN)c2c1	-227	0	3.3*	1	1
CCn1cc(CN2CCCC(C(=O)c3sccc3C)C2)cn1 (centres undefined)	21	12	0.8	0.9	0.9
COc1ccc2[nH]cc(CCN)c2c1	1	-2	1	0.9	1
C=Cn1ccnc1P(=S)(c1ccn(C)c1)c1nccn1C=C	2	7	1	1.1	1.1
CN1C(=O)CN=C(c2ccccc2)c2cc([N+](=O)[O-])ccc21	12	5	0.9	0.9	1
COc1ccc(C(=O)CC2(CC(=O)c3ccc(OC)cc3)C(=O)N(C)C(=O)N(C)C2=O)cc1	5	2	0.9	1	1
CCn1nc(-c2ccccc2)nc2c(=O)n(C)c(=O)nc1-2	-44	59*	1.4	0.9	1
Cc1cc(C=C2C(=O)NC(=S)NC2=O)c(C)n1C1CCCC1	25	0	0.8	2.1*	1.6
O=c1[nH]c(O)c(N=Nc2cc([N+](=O)[O-])ccc2O)c(=O)[nH]1	66*	42	0.3	0.6	0.6
O=C(CCc1nc(-c2ccccc2F)no1)N1CCC2(CC1)OCCO2	3	2	1	1	1.1
O=C(N/N=C\C1C(=O)NC(=S)N(c2ccccc2)C1=O)c1ccc(O)cc1 (centres undefined)	65*	21	0.3	1.7	1
CC(=O)c1ccc2c(c1)C1C(Cl)C(Sc3ccccc3[N+](=O)[O-])CC1C(c1ccccc1[N+](=O)[O-])N2 (centres undefined)	63*	10	0.4	0.4	0.6
O=C(N/N=C/c1c(O)n(C2CC2)c(=S)[nH]c1=O)c1ccccc1O	66*	17	0.3	1.1	0.4
O=c1c2ccccc2nc(N2CCCC2)n1-c1ccccc1	18	-2	0.8	0.9	1
CN1C(=O)N(C)C(=O)C2(Cc3c(ccc4ccccc34)N(C)C2)C1=O	67*	28	0.3	0.3	0.1
CCn1c(O)c(C(c2ccccn2)c2c(O)n(CC)c(=S)[nH]c2=O)c(=O)[nH]c1=S	19	5	0.8	1.2	1
Cc1nnc(SCc2nc3ccccc3c(=O)n2-c2ccccc2Cl)n1N	20	-1	0.8	1.1	1
CC(=O)c1ccc2c(c1)C1C(Cl)C(Sc3ccccc3[N+](=O)[O-])CC1C(c1ccccc1)N2 (centres undefined)	21	-21	0.8	1.7	1.2
CCCCCn1c(NC(=O)c2ccco2)c(C(=O)OCC)c2nc3ccccc3nc21	68*	32	0.3	0.4	0.5
CCc1c(C)nc(N)nc1N1N=C1SCC(=O)OC	77*	6	0.2	1	1
Cc1ccc2c(c1)=C/C(=C\c1c(O)[nH]c(=S)[nH]c1=O)C(=O)N=2	54*	-14	0.5	1.5	0.8
Cn1c(O)c(C(=O)c2ccccc2)c(=O)n(C)c1=O	10	-16	0.9	1.2	1.1
SMILES	Diaph inh CS	G6PDH counter	Diaphorase act	PMI act hi M6P	PMI act
O=C(CN1CCOCC1)c1ccc2cc[nH]c2c1	3	-10	1	1.3	1.1
COc1ccc(N/N=C/c2c(O)n(-c3cccc(C)c3)c(=O)[nH]c2=O)cc1	14	-1	0.9	2.7*	1.7
O=C1C2CCN(CC2)C1Cc1ccccc1O (centres undefined)	-3	3	1	1	1.1
COc1ccc(/C=C2\C(=O)NC(=S)N(C)C2=O)cc1C	8	6	0.9	2.5*	1.7
CCCCCCn1c(O)c(C(C)=NC)c(=O)[nH]c1=O	12	11	0.9	0.9	0.9
CC(=NCCO)c1c(O)n(C)c(=O)n(C)c1=O	2	12	1	1.1	1.1
Cc1ccc2c(c1)CC1(CN2C)C(=O)NC(=O)N(CCC2=CCCCC2)C1=O (centres undefined)	13	4	0.9	2.1*	1.6
Cc1ccc(C(=O)NC(O)C(Cl)(Cl)Cl)cc1 (centres undefined)	-10	-7	1.1	1.2	1
Cc1nc2ccccc2c(=O)n1-c1ccc(Br)cc1[N+](=O)[O-]	70*	9	0.3	1.1	1.1
Cc1nc2c(=O)n(C)c(=O)nc-2n(C)n1	34	68*	0.7	0.2	0.3
Cc1ccc(-c2ccc(=O)n(CC(=O)N3CCC4(CC3)OCCO4)n2)cc1	14	2	0.9	0.9	1
O=c1c2ccccc2[se]n1-c1ccccc1	70*	11	0.3	x	x
Cc1ccc2c(c1)CC1(CN2C)C(=O)NC(=O)N(C(C)C)C1=O (centres undefined)	18	11	0.8	2.1*	1.7
O=C1C(=O)c2cccc3cccc1c23	18	24	0.8	0.6	0.8
C[C@]12CC[C@@H]3c4ccc(O)c(O)c4CC[C@H]3[C@@H]1CC[C@@H]2O	70*	34	0.3	0.3	0.2
Cc1cc(C)c(C(=O)CN2CCOCC2)c(C)c1	10	-1	0.9	2.1*	1.6
Oc1ccc(CC2CC3CCN2CC3)cc1O (centres undefined)	53*	40	0.5	0.7	0.5
COc1ccc(N/N=C/c2c(O)n(-c3ccc(C)c(C)c3)c(=O)[nH]c2=O)cc1	2	-7	1	1.2	1.2
Fc1cccc(C2NCCc3[nH]cnc32)c1 (centres undefined)	-4	-1	1	1.1	1
Cc1nn(Cc2ccccc2)c(C)c1C=C1C(=O)NC(=S)NC1=O	16	21	0.8	2.2*	1.6
Cn1cc(C(=O)Cc2ccccc2)c2ccccc21	13	3	0.9	1	0.9
O=C1C(=O)c2ccccc2-c2ccccc21	24	53*	0.8	1	0.7
O=C(N=Nc1c(O)[nH]c(=O)[nH]c1=O)C1COc2cc3ccccc3cc2O1 (centres undefined)	19	12	0.8	0.5	0.9
